A short description of data set [1]: Plasma concentration cynomolgus monkey at 1000 mg/kg, po after 4 hrs. The data set is classed as ADME, organism-based, Macaca fascicularis. Further details: dose 1000 mg/kg, route oral.
Data set [2] deals with Oryctolagus cuniculus. Nature of the data set: Cardiotoxicity in anesthetized New Zealand White rabbit assessed as change in heart rate at 1 mg/kg/min, iv after 10 mins relative to baseline. The data set is classed as toxicity, organism-based. Also on record: route intravenous. The settings on record: in vivo. In a few lines: (§1)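 Female NZW rabbits anesthetized with ketamine 35 mg/kg ip plus xylazine 5 mg/kg ip, tracheotomized, ventilated with room air. ECG and systemic pressure monitored; HR, PR, QRS, QT, QTc quantified. After stabilization, continuous iv infusion 1 mg/kg/min for 1 h; values at 10 min as % change from baseline.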

The target in data set [3] is T1, Renin (Macaca fascicularis) (UniProt Q6DLS0).
T1 sequence (whole entry): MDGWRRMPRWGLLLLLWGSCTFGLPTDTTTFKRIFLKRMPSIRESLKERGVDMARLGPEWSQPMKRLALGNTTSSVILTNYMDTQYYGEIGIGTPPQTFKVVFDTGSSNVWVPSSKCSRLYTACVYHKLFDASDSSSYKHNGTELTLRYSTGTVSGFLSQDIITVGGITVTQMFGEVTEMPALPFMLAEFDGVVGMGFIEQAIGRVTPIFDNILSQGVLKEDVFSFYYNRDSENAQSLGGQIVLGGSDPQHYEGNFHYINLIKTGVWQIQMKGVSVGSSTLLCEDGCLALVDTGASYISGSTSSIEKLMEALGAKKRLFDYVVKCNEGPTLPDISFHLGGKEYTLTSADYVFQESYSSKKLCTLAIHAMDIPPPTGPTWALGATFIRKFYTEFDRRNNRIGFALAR
The data set can be described thus: Ratio of compound IC50 to aliskiren IC50 for renin in cynomolgus monkey plasma.

A further data set concerns Rattus norvegicus. Nature of the data set: Cardiotoxicity in Sprague-Dawley rat electrophysiology model assessed as QRS complex abnormalities at 10 mg/kg, iv by ECG analysis. The data set is classed as toxicity, organism-based. Also on record: dose 10 mg/kg, route intravenous. The following applies: in vivo. In a few lines: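 Male Sprague-Dawley rats anesthetized with inactin 100 mg/kg ip; surface lead II ECG recorded continuously. Compounds given as iv bolus via right jugular vein catheter after stabilization; QRS complex abnormality scored as no, moderate or severe change; n = 2 at 10 mg/kg.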

The test system of data set [4] is Cynomolgus monkey. Nature of the data set: Cardiotoxicity in conscious cynomolgus monkey assessed as change in QTc interval at 1000 mg/kg, po after 4 hrs relative to baseline. The following applies: in vivo.
Data set [5] has as its system Oryctolagus cuniculus. The data set can be described thus: Cardiotoxicity in anesthetized New Zealand White rabbit assessed as change in QTc interval at 1 mg/kg/min, iv after 10 mins relative to baseline. It is filed as toxicity, organism-based. Further details: route intravenous. The settings on record: in vivo. A digest of the protocol: as §1
For a further data set, the target named is CYP3A4 (Homo sapiens, UniProt P08684). Nature of the data set: Inhibition of CYP3A4 in human liver microsomes assessed as residual activity at 100 uM by LC/MS analysis. It is filed as ADME, Microsome. The following applies: read-out: Activity.
Chain of CYP3A4 (P08684 whole entry, the tested form may be a part): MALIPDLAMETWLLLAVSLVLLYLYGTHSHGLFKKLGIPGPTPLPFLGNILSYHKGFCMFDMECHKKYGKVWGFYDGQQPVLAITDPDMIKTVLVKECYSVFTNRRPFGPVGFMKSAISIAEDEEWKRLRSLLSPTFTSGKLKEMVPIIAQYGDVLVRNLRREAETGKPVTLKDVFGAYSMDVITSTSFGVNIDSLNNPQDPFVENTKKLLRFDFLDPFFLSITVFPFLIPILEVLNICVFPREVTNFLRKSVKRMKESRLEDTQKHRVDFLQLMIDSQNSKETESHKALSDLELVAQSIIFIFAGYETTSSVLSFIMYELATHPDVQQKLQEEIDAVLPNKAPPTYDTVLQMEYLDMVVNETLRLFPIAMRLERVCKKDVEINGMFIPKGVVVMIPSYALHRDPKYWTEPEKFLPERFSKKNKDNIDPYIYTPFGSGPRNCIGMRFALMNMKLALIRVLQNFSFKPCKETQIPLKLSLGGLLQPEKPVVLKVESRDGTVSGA
In data set [6] the test system is Heart. The data set can be described thus: Cardiotoxicity in New Zealand White rabbit heart assessed as change in […] at 100 uM after 20 mins relative to baseline. It is filed as toxicity, tissue-based, Oryctolagus cuniculus. In a few lines: (§2)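 Isolated Langendorff-perfused hearts from female NZW rabbits anesthetized with thiopental 30 mg/kg iv; heart excised into chilled Krebs-Henseleit solution. After parameters stabilized, compound perfused at 10, 30 and 100 µM for 20 min; ECG changes expressed as % change from baseline.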

For data set [7], the system named is Cynomolgus monkey. Nature of the data set: Inhibition of renin in furosemide pretreated cynomolgus monkey assessed as reduction in mean arterial blood pressure at 1 to 10 mg/kg, po up to 24 hrs. It is filed as functional, organism-based. The settings on record: Macaca fascicularis. A digest of the protocol:
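Conscious freely moving telemetered cynomolgus monkeys (n = 6), furosemide 5 mg/kg/day im for 3 days before dosing; fasted from morning, fed ≥8 h post-dose. Oral 1, 3, 10 mg/kg or 1% methylcellulose, crossover design; arterial pressure recorded from −3 to 24 h; hourly mean MAP; mean ± SEM.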

Data set [8] relates to Canis familiaris. Nature of the data set: Cardiotoxicity in anesthetized beagle dog assessed as change in QRS width at 0.5 mg/kg/min, iv after 30 mins relative to baseline. It is filed as toxicity, organism-based, Canis lupus familiaris. Further details: route intravenous. The settings on record: in vivo, 0.5 h. A digest of the protocol: (§3)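 Anesthetized dogs; after ECG parameters stabilized, compound infused iv continuously at 0.5 mg/kg/min for 1 h. ECG changes at 30 min as % change from baseline; 2 mL blood drawn from left femoral artery for plasma drug concentration.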

In data set [9] the target is Voltage-gated inwardly rectifying potassium channel KCNH2 (Homo sapiens, UniProt Q12809). The data set can be described thus: Inhibition of human ERG channel expressed in CHOK1 cells at 100 uM after 5 mins by patch clamp technique. It is filed as cell-based. The following applies: cho-k1, 5 min. A digest of the protocol:
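CHO-K1 cells stably expressing hERG; automated patch clamp. Holding −80 mV, step to +50 mV for 2 s, then −40 mV for 2 s; tail peak current measured. Compound incubated 5 min.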

In data set [10] the test system is Cynomolgus monkey. The data set can be described thus: Cardiotoxicity in conscious cynomolgus monkey assessed as change in QRS width at 1000 mg/kg, po after 4 hrs relative to baseline. The following applies: in vivo.
Data set [11] concerns Cynomolgus monkey. The data set can be described thus: Cardiotoxicity in cynomolgus monkey assessed as change in pulse rate at 1000 mg/kg, po after 4 hrs relative to baseline. The settings on record: in vivo.
Data set [12] has as its system Canis familiaris. Nature of the data set: Cardiotoxicity in anesthetized beagle dog assessed as change in QTc interval at 0.5 mg/kg/min, iv after 30 mins relative to baseline. Also on record: route intravenous. The following applies: in vivo, 0.5 h. It is filed as toxicity, organism-based, Canis lupus familiaris. In a few lines:
as §3

Data set [13] is described as follows: Plasma concentration in beagle dog at 0.5 mg/kg/min, iv after 30 mins. It is filed as ADME, organism-based, Canis lupus familiaris. Also on record: route intravenous. In a few lines:
as §3

Data set [14] is filed under the species Oryctolagus cuniculus. Nature of the data set: Cardiotoxicity in New Zealand White rabbit heart assessed as change in QTc interval at 100 uM after 20 mins relative to baseline. It is filed as toxicity. The following applies: ex_vivo. In a few lines:
as §2

Data set [15] relates to Cynomolgus monkey. Nature of the data set: Cardiotoxicity in conscious cynomolgus monkey assessed as change in heart rate at 1000 mg/kg, po after 4 hrs relative to baseline. The settings on record: in vivo.
Data set [16] concerns Canis familiaris. The data set can be described thus: Cardiotoxicity in anesthetized beagle dog assessed as change in […] at 0.5 mg/kg/min, iv after 30 mins relative to baseline. It is filed as toxicity, organism-based, Canis lupus familiaris. Further details: route intravenous. The following applies: in vivo, 0.5 h. In a few lines:
as §3

In data set [17] the test system is Heart. The data set can be described thus: Cardiotoxicity in New Zealand White rabbit heart assessed as change in heart rate at 100 uM after 20 mins relative to baseline. It is filed as toxicity, tissue-based, Oryctolagus cuniculus. In a few lines:
as §2

Data set [18] concerns Cynomolgus monkey. Nature of the data set: Inhibition of renin in po dosed furosemide pretreated cynomolgus monkey plasma after 1 to 24 hrs. The settings on record: Macaca fascicularis. It is filed as functional, organism-based. In a few lines:
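Cynomolgus monkeys pretreated with furosemide given single oral dose 1, 3 or 10 mg/kg or vehicle 1% methylcellulose. Venous blood into EDTA-2Na tubes at 1, 2, 4, 8, 24 h, chilled, centrifuged cold, plasma frozen; plasma renin activity by radioimmunoassay.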

In data set [19] the test system is Heart. The data set can be described thus: Cardiotoxicity in New Zealand White rabbit heart assessed as change in QRS width at 100 uM after 20 mins relative to baseline. It is filed as toxicity, tissue-based, Oryctolagus cuniculus. A digest of the protocol: as §2
Data set [20] deals with Sodium channel protein type 5 subunit alpha (Homo sapiens, UniProt Q14524). Nature of the data set: Inhibition of human voltage-gated Na channel 1.5 expressed in HEK293 cells at 100 uM after 2 mins by patch clamp technique. The following applies: hek293, 2 min. The data set is classed as cell-based. In a few lines: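 HEK293 cells stably expressing hNav1.5; automated patch clamp. 20 ms pulses to −10 mV from −120 mV holding at 1 Hz continuously; peak sodium current measured; compound incubated 2 min.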
Chain of Sodium channel protein type 5 subunit alpha (Q14524 whole entry): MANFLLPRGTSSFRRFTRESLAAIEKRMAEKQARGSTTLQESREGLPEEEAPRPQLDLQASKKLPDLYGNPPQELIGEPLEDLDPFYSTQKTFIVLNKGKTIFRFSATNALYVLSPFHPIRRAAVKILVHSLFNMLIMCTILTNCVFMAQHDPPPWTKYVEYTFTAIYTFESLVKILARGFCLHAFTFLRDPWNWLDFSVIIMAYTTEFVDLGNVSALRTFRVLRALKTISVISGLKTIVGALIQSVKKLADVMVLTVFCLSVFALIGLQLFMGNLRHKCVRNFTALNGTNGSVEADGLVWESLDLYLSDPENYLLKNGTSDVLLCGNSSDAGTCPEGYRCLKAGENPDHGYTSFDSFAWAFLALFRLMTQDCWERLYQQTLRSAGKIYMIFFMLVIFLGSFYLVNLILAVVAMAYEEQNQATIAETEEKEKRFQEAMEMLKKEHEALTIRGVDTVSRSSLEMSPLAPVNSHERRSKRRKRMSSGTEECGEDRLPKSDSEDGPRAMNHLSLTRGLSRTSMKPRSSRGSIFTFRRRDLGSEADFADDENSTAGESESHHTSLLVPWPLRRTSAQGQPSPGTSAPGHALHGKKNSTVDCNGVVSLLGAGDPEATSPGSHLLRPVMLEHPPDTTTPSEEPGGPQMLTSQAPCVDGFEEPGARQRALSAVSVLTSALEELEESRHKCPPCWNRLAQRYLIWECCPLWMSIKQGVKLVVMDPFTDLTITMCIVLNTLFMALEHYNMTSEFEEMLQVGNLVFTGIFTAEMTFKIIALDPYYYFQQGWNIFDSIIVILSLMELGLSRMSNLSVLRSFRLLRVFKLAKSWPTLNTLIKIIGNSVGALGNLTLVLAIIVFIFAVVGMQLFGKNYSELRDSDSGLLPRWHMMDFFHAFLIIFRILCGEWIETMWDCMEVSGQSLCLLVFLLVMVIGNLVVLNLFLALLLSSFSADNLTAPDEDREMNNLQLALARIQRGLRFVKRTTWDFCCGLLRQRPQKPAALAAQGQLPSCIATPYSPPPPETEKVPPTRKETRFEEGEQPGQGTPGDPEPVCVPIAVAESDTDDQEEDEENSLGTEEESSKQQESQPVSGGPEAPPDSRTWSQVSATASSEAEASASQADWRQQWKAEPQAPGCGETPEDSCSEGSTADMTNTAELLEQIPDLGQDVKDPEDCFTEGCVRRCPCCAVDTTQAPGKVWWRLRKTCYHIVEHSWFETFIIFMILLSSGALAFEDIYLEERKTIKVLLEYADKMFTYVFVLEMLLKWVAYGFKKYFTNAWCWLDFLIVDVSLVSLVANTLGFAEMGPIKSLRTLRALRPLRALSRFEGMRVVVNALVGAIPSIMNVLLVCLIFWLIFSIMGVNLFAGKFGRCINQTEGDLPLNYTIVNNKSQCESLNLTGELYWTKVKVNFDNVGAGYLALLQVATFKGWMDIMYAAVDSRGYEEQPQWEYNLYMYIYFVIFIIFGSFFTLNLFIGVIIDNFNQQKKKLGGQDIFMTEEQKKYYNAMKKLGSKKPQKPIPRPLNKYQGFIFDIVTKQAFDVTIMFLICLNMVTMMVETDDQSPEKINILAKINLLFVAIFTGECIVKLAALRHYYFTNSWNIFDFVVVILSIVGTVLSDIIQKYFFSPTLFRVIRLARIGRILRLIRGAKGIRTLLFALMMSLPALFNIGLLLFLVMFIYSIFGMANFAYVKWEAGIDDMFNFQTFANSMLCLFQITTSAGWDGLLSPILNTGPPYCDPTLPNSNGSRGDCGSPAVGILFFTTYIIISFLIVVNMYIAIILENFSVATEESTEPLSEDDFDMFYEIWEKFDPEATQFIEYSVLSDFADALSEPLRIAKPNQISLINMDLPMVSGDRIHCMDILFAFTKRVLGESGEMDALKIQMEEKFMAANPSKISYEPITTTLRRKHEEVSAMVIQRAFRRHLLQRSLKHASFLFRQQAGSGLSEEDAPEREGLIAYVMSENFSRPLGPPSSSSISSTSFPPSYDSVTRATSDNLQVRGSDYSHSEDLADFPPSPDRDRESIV

Active and inactive are the calls of the source. The calls are words filed in the database; no cut-off is given here.

Chain of Voltage-gated inwardly rectifying potassium channel KCNH2 (Q12809 whole entry): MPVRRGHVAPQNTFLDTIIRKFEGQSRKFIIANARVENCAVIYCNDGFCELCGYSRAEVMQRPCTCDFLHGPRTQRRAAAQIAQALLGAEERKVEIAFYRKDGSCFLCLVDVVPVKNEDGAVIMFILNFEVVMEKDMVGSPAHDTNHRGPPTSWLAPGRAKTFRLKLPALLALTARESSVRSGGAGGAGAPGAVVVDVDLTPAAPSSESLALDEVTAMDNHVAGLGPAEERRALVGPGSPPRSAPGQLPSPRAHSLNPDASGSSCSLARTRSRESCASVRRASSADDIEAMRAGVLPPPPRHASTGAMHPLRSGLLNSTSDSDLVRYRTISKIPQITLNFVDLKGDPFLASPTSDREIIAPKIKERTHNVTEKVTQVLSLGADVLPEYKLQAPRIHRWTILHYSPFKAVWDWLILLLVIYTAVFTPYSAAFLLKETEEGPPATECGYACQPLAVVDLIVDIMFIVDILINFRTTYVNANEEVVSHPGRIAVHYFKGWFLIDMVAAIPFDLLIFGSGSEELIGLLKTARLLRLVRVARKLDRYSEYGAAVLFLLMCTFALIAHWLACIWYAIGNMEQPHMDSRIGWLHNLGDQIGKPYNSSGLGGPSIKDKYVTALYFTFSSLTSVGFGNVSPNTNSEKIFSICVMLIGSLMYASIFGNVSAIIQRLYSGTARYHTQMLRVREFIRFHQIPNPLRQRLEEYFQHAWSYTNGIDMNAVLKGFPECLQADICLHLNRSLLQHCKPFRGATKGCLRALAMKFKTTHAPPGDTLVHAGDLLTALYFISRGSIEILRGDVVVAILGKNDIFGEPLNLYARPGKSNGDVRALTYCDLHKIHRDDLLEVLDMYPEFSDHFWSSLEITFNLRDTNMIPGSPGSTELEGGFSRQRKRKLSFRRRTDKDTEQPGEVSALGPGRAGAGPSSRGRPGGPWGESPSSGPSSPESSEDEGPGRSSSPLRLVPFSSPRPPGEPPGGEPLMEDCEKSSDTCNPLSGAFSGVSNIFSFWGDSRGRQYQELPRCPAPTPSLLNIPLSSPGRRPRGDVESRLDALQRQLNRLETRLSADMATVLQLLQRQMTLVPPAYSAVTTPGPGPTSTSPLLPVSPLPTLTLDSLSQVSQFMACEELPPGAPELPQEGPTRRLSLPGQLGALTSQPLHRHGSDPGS

Take `CC[C@H](C[C@H](O)[C@@H](N)CN1CC(=O)N(c2ccccc2Cl)CC1(C)C)C(=O)N[C@H]1C2CC3CC1C[C@](O)(C3)C2.O=C(O)/C=C/C(=O)O`: in [1], the concentration at 4 h was 5400 ng/mL. The Activity in the data set with Oryctolagus cuniculus [2] is recorded as 3.9%; in the data set with Rattus norvegicus, “Non-toxic”; in the data set on Cynomolgus monkey [4], -0.4%; in the data set on Oryctolagus cuniculus [5] it was 2.7%; with Heart [6] it was 1.7%; with Canis familiaris [8] it was 5.8%. Also, the Activity with Cynomolgus monkey [10] is -7.6%; in the data set with Cynomolgus monkey [11], 0.3%; with Canis familiaris [12], -1.4%; in the data set listed under Oryctolagus cuniculus [14], -3.2%; in the data set with Cynomolgus monkey [15], -4.2%; in the data set with Canis familiaris [16], -1.5%. The Activity with Heart [17] was -5.8%; in the data set on Heart [19], 1.7%. Besides, the Ratio IC50 in data set [3] was 0.8. Moreover, the activity at 100 µM on CYP3A4 amounted to 77.9%. Also, the inhibition entry with Cynomolgus monkey [7] was “Active”. Further, the “inhibition (INH)” value in data set [9] and in data set [20] was “Not Active” each time. For the same molecule, in data set [13], the concentration at 0.5 h amounted to 38100 ng/mL. The inhibition result in the data set on Cynomolgus monkey [18] is “Dose-dependent effect”.

The values above are taken from ChEMBL document CHEMBL2384910, “Lead optimization of 5-amino-6-(2,2-dimethyl-5-oxo-4-phenylpiperazin-1-yl)-4-hydroxyhexanamides to reduce a cardiac safety issue: discovery of DS-8108b, an orally active renin inhibitor” (Bioorg Med Chem, 2013).
